In ChEMBL document CHEMBL4196202, “Discovery and Structure-Based Optimization of Benzimidazole-Derived Activators of SOS1-Mediated Nucleotide Exchange on RAS” (J Med Chem, 2018):
pEC50, pKd: −log10 of the molar value. In brackets after ≈: the same amount, converted by molar mass. Activity calls are given as the source filed them. The calls are words filed in the database; no cut-off is given here.

What was measured:
[1] = target: T1, Son of sevenless homolog 1 (Homo sapiens) (UniProt Q07889); assay: Activation of SOS1 in human NCI-H727 cells expressing KRAS G12V mutant assessed as induction of ERK1/2 T202/Y204 phosphorylation at 1.5 to 100 uM (lower range) incubated for 30 mins by In-cell Western assay; format: cell-based
T1 sequence (whole entry): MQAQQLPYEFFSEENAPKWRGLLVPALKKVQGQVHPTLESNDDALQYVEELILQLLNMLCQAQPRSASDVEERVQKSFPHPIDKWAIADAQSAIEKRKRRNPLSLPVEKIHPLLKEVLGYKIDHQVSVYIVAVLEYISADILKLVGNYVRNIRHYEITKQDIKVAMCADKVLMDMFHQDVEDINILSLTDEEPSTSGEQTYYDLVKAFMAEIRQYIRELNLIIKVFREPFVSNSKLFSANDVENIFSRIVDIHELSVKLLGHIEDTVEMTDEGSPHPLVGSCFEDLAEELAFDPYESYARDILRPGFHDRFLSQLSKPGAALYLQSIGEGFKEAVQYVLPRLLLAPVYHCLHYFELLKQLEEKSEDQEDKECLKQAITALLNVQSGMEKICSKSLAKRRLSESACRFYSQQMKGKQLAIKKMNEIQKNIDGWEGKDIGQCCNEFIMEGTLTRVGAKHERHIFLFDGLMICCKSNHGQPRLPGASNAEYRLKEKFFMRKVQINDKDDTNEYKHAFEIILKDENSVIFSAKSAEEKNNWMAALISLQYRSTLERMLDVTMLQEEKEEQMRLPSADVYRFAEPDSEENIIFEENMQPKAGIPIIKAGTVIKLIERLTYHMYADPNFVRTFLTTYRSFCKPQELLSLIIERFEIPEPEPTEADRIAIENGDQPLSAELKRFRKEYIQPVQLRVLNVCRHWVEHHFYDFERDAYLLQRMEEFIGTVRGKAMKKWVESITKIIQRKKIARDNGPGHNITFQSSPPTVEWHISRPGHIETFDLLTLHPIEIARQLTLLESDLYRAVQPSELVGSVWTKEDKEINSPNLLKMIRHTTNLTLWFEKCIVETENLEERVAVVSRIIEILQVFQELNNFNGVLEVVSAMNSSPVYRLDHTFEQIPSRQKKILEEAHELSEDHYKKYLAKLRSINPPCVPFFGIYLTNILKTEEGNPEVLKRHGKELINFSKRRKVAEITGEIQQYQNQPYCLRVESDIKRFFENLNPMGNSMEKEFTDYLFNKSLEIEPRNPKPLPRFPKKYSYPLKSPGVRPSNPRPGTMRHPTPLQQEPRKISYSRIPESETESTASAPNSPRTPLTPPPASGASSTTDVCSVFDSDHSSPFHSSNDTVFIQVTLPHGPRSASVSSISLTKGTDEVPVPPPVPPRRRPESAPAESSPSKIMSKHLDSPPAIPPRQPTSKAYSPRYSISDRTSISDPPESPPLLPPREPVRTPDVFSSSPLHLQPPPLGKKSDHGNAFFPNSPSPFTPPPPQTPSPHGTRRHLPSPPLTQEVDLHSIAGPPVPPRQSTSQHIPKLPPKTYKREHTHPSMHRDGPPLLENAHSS

[2] = target: T2, Son of sevenless homolog 1 (Homo sapiens, UniProt Q07889); assay: Binding affinity to human recombinant N-terminal His6-tagged SOS1 (564 to 1049 residues) expressed in BL21-RIL Escherichia coli by fluorescent probe S3 based fluorescence polarization anisotrophy saturation binding assay
T2 sequence (Q07889 whole entry): T1 sequence (whole entry)
Method in brief: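 SOS1cat (aa 564–1049) was titrated in a 16-point, 3-fold series from 10 μM top against 50 nM fluorescein probe S3. Buffer was 20 mM Tris-HCl pH 7.5, 50 mM NaCl, 1 mM magnesium chloride. Fluorescence anisotropy was read and Kd reported as mean ± SD of at least three independent experiments.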

[3] = target: T2, Son of sevenless homolog 1; assay: Activation of SOS1 in human HeLa cells expressing wild type KRAS assessed as induction of ERK1/2 T202/Y204 phosphorylation incubated for 30 mins by In-cell Western assay; format: cell-based
[4] = target: Son of sevenless homolog 1 (Homo sapiens, UniProt Q07889); assay: Activation of SOS1 in human NCI-H727 cells expressing KRAS G12V mutant assessed as induction of ERK1/2 T202/Y204 phosphorylation incubated for 30 mins by In-cell Western assay; format: cell-based
[5] = target: T1, Son of sevenless homolog 1 (Homo sapiens); assay: Biphasic activity at of SOS1 in human HeLa cells expressing wild type KRAS assessed as induction of ERK1/2 T202/Y204 phosphorylation at 1.5 to 100 uM (lower range) incubated for 30 mins by In-cell Western assay; format: cell-based
[6] = target: T1, Son of sevenless homolog 1 (Homo sapiens); assay: Activation of SOS1 in human NCI-H727 cells expressing KRAS G12V mutant assessed as induction of ERK1/2 T202/Y204 phosphorylation at 1.5 to 100 uM (higher range) incubated for 30 mins by In-cell Western assay; format: cell-based
[7] = target: T1, Son of sevenless homolog 1 (Homo sapiens); assay: Biphasic activity at of SOS1 in human HeLa cells expressing wild type KRAS assessed as reduction in ERK1/2 T202/Y204 phosphorylation at 1.5 to 100 uM (higher range) incubated for 30 mins by In-cell Western assay; format: cell-based
[8] = target: T2, Son of sevenless homolog 1; assay: Binding affinity to human recombinant N-terminal His6-tagged SOS1 (564 to 1049 residues) expressed in BL21-RIL Escherichia coli by fluorescent probe S1 based fluorescence polarization anisotrophy saturation binding assay
Method in brief: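 SOS1cat (aa 564–1049) was titrated in a 12-point, 2-fold series from 10 μM top against 50 nM fluorescein-labeled probe. Buffer was 20 mM Tris-HCl pH 7.5, 50 mM NaCl, 1 mM magnesium chloride, with 20 min at room temperature in the dark. Anisotropy was read and Kd reported as mean ± SD of at least three independent experiments.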

[9] = target: T1, Son of sevenless homolog 1 (Homo sapiens); assay: Activation of SOS1 in human HeLa cells expressing wild type KRAS assessed as increase in RAS-GTP levels at 10 to 30 uM incubated for 10 mins by active RAS pull-down assay; format: cell-based
Method in brief: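 HeLa cells, STR-authenticated and mycoplasma-negative, were passaged at least twice after thaw (25 passages maximum). They were seeded to reach 70% confluency after 24 h, then treated. Active RAS-GTP was captured by RAF1-RBD pull-down and detected by SDS-PAGE and western blot with a pan-RAS antibody and a fluorescent secondary, read on an Odyssey imager. Total RAS and α-tubulin in the input served as loading controls.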

[10] = target: T1, Son of sevenless homolog 1 (Homo sapiens); assay: Activation of SOS1 in human HeLa cells expressing wild type KRAS assessed as induction of ERK1/2 T202/Y204 phosphorylation at 1.5 to 100 uM incubated for 30 mins by In-cell Western assay
[11] = target: T1, Son of sevenless homolog 1 (Homo sapiens); assay: Activation of SOS1 in human HeLa cells expressing wild type KRAS assessed as increase in RAS-GTP levels at 0.3 to 30 uM incubated for 10 mins by active RAS pull-down assay; format: cell-based
Method in brief: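 HeLa cells seeded to reach 70% confluency after 24 h, then treated. RAS-GTP was captured by a RAF1-RBD active RAS pull-down kit, resolved by SDS-PAGE, blotted to PVDF and probed with pan-RAS antibody. Total RAS and α-tubulin inputs served as loading controls. Detection was by fluorescent secondary antibody on an Odyssey imager.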

[12] = target: T2, Son of sevenless homolog 1; assay: Binding affinity to human recombinant N-terminal His6-tagged SOS1 (564 to 1049 residues) expressed in BL21-RIL Escherichia coli by fluorescent probe S2 based fluorescence polarization anisotrophy saturation binding assay
[13] = Aqueous solubility in pH 6.8 buffer at 1 mg/mL by HPLC/DAD-UV assay; format: physicochemical
Method in brief: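 Solid compound was dispensed at 1 mg/mL into McIlvaine buffer pH 6.8, with a reference dissolved in acetonitrile/water 1:1 (v/v). Dissolved concentration was quantified by HPLC-DAD-UV. Single experiment.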

[14] = target: T1, Son of sevenless homolog 1 (Homo sapiens); assay: Activation of SOS1 in human HeLa cells expressing wild type KRAS assessed as increase in RAS-GTP levels at 0.3 uM incubated for 10 mins by active RAS pull-down assay; format: cell-based

SMILES	Activity [1]	pKd [2]	pEC50 [3]	pEC50 [4]	Activity [5]	Activity [6]	Activity [7]	pKd [8]	Activity [9]	Activity [10]	Activity [11]	pKd [12]	solubility [13]	Activity [14]
Cc1cc(Cn2c(N3CC4(CNC4)C3)nc3c(-c4c(C)n[nH]c4C)cc(Cl)cc32)cc(C)c1F	Active	8.05	4.85	4.68	Active	Active	Active	–	–	–	–	–	–	–
Cc1nc(N)ncc1-c1cc(Cl)cc2c1nc(N1CC3(CNC3)C1)n2Cc1ccc(F)cc1	Active	7.44	4.85	4.56	Active	inactive	Active	–	–	–	–	–	–	–
Cc1cc(Cn2c(N3CCNCC3)nc3ccc(Cl)cc32)cc(C)c1F	Active	–	4.84	4.67	Active	Active	Active	6.34	–	–	–	–	–	–
Cc1cc(Cn2c(N3CCNCC3)nc3c(N4CCN(C)CC4)cc(Cl)cc32)cc(C)c1F	–	–	–	–	Active	Active	Active	–	Active	Active	–	–	–	–
Cc1cc(Cn2c(N3CCNCC3)nc3c(-c4cncnc4C)cc(Cl)cc32)cc(C)c1F	Active	–	4.99	4.84	Active	Active	Active	–	–	–	Active	6.96	–	–
Cc1cc(Cn2c(N3CC4(CNC4)C3)nc3c(-c4ccccc4Cl)cc(Cl)cc32)cc(C)c1F	Active	7.92	4.85	4.71	Active	Active	Active	–	–	–	–	–	–	–
Cc1cc(Cn2c(N3CCNCC3)nc3c(-c4ccccc4Cl)cc(Cl)cc32)cc(C)c1F	Active	–	4.96	4.43	Active	inactive	Active	6.92	–	–	–	–	–	–
Cc1ncncc1-c1cc(Cl)cc2c1nc(N1CC3(CNC3)C1)n2Cc1ccc(F)cc1	Active	–	4.48	4.37	Active	inactive	inactive	–	–	–	Active	6.74	–	–
Cc1cc(Cn2c(N3CC4(CNC4)C3)nc3c(-c4cncnc4C)cc(Cl)cc32)cc(C)c1F	Active	7.80	4.94	4.80	Active	Active	Active	–	–	–	Active	–	3 µg/mL (≈ 6.29 µM)	–
Cc1cc(Cn2c(N3CC4(CNC4)C3)nc3c(N4CCN(C)CC4)cc(Cl)cc32)cc(C)c1F	Active	7.36	5.23	5.00	Active	Active	Active	–	Active	Active	–	–	> 110 µg/mL	Active
Cc1cc(Cn2c(N3CC4(CNC4)C3)nc3c(-c4cnc(N)nc4C)cc(Cl)cc32)cc(C)c1F	Active	7.92	5.11	4.87	Active	Active	Active	–	–	–	–	–	–	–
Cc1cc(Cn2c(N3CCNCC3)nc3c(-c4ccccc4C(F)(F)F)cc(Cl)cc32)cc(C)c1F	–	–	–	–	–	–	–	6.82	–	–	–	–	–	–
